Data reported in ChEMBL document CHEMBL4732121, “Imidazo[1,2-a]quinoxalines for melanoma treatment with original mechanism of action” (Eur J Med Chem, 2021).
Each block holds one compound with its values, some of them ahead of it. The source made the active and inactive calls. The calls are words filed in the database; no cut-off is given here.

How the values were obtained:
[1] = system: A-375; assay: Antiproliferative activity against human A-375 cells assessed as reduction in cell viability measured after 96 hrs by MTT assay; type: functional, cell-based; details: Homo sapiens, A-375, 96 h
Method in brief: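 A375 cells in RPMI-1640 with 10% heat-inactivated FBS, 2 mM L-glutamine and antibiotics, 37°C, 5% CO₂. Seeded at 5000 cells/well and attached overnight, then exposed to 10⁻⁵–3.2.10⁻⁹ M in 0.15% DMSO/medium for 96 h. MTT at 0.5 mg/ml final for 4 h, formazan dissolved in 10% SDS/0.01 M HCl, OD 570 nm. At least three experiments in triplicate; IC50 from sigmoidal dose–response curves.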

[2] = system: A-375; assay: Antitumor activity against human A-375 cells xenografted in Balb/c nude mouse assessed as change in tumor stroma at 75 mg/kg, ip administered 3 times a week during first week and twice a week for next 2 weeks measured post last dose by trichrome staining based histopathological analysis; type: functional, organism-based; details: time 3.0 weeks
Method in brief: (§1)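 Balb/c nude mice given 10×10^6 A375 cells in PBS subcutaneously in the right flank under isoflurane. Groups of 6-12 allocated on Day 14 at 110-130 mm^3 mean tumor volume; dosed ip for three weeks. Drug in DMSO/Tween 80 (1:1) diluted with saline; vehicle DMSO/Tween 80/saline (1:1:8). Tumors fixed in buffered 3.7% formalin and read blind by a veterinary pathologist after mid-sagittal section.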

[3] = Inhibition of pig brain tubulin polymerization at 5 uM measured after 45 mins by turbidimetry based spectrophotometric method relative to control; type: tissue-based, Sus scrofa; details: 0.75 h
[4] = system: MeWo; assay: Antiproliferative activity against human MeWo cells assessed as reduction in cell viability measured after 96 hrs by MTT assay; type: functional, cell-based
[5] = system: A2058; assay: Antiproliferative activity against human A2058 cells assessed as reduction in cell viability measured after 96 hrs by MTT assay; type: functional, cell-based; details: A2058, 96 h
[6] = system: IPC-298; assay: Antiproliferative activity against human IPC-298 cells assessed as reduction in cell viability measured after 96 hrs by MTT assay; type: functional, cell-based; details: IPC-298, 96 h
[7] = Cytotoxicity against human PBMC cells assessed as reduction in cell viability at 0.2 mM measured after 96 hrs by MTT assay; type: cell-based; details: 200 µM
[8] = system: A-375; assay: Antitumor activity against human A-375 cells xenografted in Balb/c nude mouse assessed as reduction in tumor size at 75 mg/kg, ip administered 3 times a week during first week and twice a week for 2 week by caliper method relative to control; type: functional; design: scale not given: the % may be the effect or the level left; details: time 3 weeks; method in brief: as §1
[9] = Toxicity in Balb/c nude mouse xenografted with human A-375 cells assessed as reduction in body weight at 75 mg/kg, ip administered 3 times a week during first week and twice a week for 2 week; type: organism-based; details: in vivo, 504 h, time 3 weeks
Method in brief: (§2)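 Balb/c nude mice inoculated s.c. in right flank with 10×10^6 A375 cells in PBS under isoflurane; dosing started once mean tumor volume reached 110-130 mm3, groups allocated Day 14. IP dosing for three weeks; vehicle DMSO/Tween 80 (vol/vol) plus injectable saline (8 vol), solutions made daily. Body weight followed during treatment; gross pathology at study termination; n = 4 mice per group reported.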

[10] = Toxicity in Balb/c nude mouse xenografted with human A-375 cells assessed as morbidity at 75 mg/kg, ip administered 3 times a week during first week and twice a week for 2 week; type: organism-based; details: in vivo, 504 h, time 3 weeks; method in brief: as §2
[11] = Toxicity in Balb/c nude mouse xenografted with human A-375 cells assessed as mortality at 75 mg/kg, ip administered 3 times a week during first week and twice a week for 2 week; type: organism-based; details: in vivo, 504 h, time 3 weeks; method in brief: as §2
[12] = Toxicity in Balb/c nude mouse xenografted with human A-375 cells assessed as effect on liver pathology at 75 mg/kg, ip administered 3 times a week during first week and twice a week for 2 week measured post last dose by pathological analysis; type: organism-based; details: in vivo, 504 h, time 3 weeks; method in brief: as §2
[13] = Toxicity in Balb/c nude mouse xenografted with human A-375 cells assessed as effect on spleen pathology at 75 mg/kg, ip administered 3 times a week during first week and twice a week for 2 week measured post last dose by pathological analysis; type: organism-based; details: in vivo, 504 h, time 3 weeks; method in brief: as §2
[14] = Toxicity in Balb/c nude mouse xenografted with human A-375 cells assessed as effect on gut pathology at 75 mg/kg, ip administered 3 times a week during first week and twice a week for 2 week measured post last dose by pathological analysis; type: organism-based; details: in vivo, 504 h, time 3 weeks; method in brief: as §2
[15] = Toxicity in Balb/c nude mouse xenografted with human A-375 cells assessed as effect on pancreas pathology at 75 mg/kg, ip administered 3 times a week during first week and twice a week for 2 week measured post last dose by pathological analysis; type: organism-based; details: in vivo, 504 h, time 3 weeks; method in brief: as §2
[16] = system: A-375; assay: Antitumor activity against human A-375 cells xenografted in Balb/c nude mouse assessed as reduction in tumor size at 30 mg/kg, ip administered 5 times a week for 3 weeks by caliper method; type: functional, organism-based; method in brief: as §1
[17] = Toxicity in Balb/c nude mouse xenografted with human A-375 cells assessed as change in body weight at 30 mg/kg, ip administered 5 times a week for 3 weeks; type: organism-based; details: in vivo, 504 h
[18] = Toxicity in Balb/c nude mouse xenografted with human A-375 cells assessed as adverse effect at 30 mg/kg, ip administered 5 times a week for 3 weeks; type: organism-based; details: in vivo, 504 h
[19] = Toxicity in Balb/c nude mouse xenografted with human A-375 cells assessed as pathological changes at 30 mg/kg, ip administered 5 times a week for 3 weeks measured post last dose by histopathological analysis; type: organism-based; details: in vivo, 504 h
[20] = system: A-375; assay: Antitumor activity against human A-375 cells xenografted in Balb/c nude mouse assessed as reduction in tumor size at 25 mg/kg, ip administered 3 times a week for 3 weeks by caliper method relative to control; type: functional; design: scale not given: the % may be the effect or the level left; method in brief: as §1
[21] = system: A-375; assay: Antitumor activity against human A-375 cells xenografted in Balb/c nude mouse assessed as reduction in tumor weight at 30 mg/kg, ip administered 5 times a week for 3 weeks measured post last dose; type: functional, organism-based; method in brief: as §1
[22] = system: A-375; assay: Antitumor activity against human A-375 cells xenografted in Balb/c nude mouse assessed as reduction in tumor weight at 75 mg/kg, ip administered 3 times a week during first week and twice a week for next 2 weeks measured post last dose; type: functional, organism-based; details: time 3.0 weeks; method in brief: as §1
[23] = system: A-375; assay: Antitumor activity against human A-375 cells xenografted in Balb/c nude mouse assessed as reduction in tumor weight at 25 mg/kg, ip administered 3 times a week for 3 weeks measured post last dose; type: functional, organism-based; method in brief: as §1
[24] = system: A-375; assay: Antitumor activity against human A-375 cells xenografted in ip dosed Balb/c nude mouse assessed as reduction in tumor weight administered 3 times a week for 3 weeks measured post last dose; type: functional, organism-based; details: dose 25-75 mg/kg
[25] = system: A-375; assay: Antitumor activity against human A-375 cells xenografted in ip dosed Balb/c nude mouse assessed as reduction in tumor size administered 3 times a week for 3 weeks by caliper method; type: functional, organism-based; details: dose 25-75 mg/kg
[26] = system: A-375; assay: Antitumor activity against human A-375 cells xenografted in Balb/c nude mouse assessed as change in tumor stroma at 30 mg/kg, ip administered 5 times a week for 3 weeks measured post last dose by trichrome staining based histopathological analysis; type: functional, organism-based; method in brief: as §1
[27] = system: A-375; assay: Antitumor activity against human A-375 cells xenografted in Balb/c nude mouse assessed as change in tumor stroma at 25 mg/kg, ip administered 3 times a week for 3 weeks measured post last dose by trichrome staining based histopathological analysis; type: functional, organism-based; method in brief: as §1
[28] = system: A-375; assay: Antitumor activity against human A-375 cells xenografted in Balb/c nude mouse assessed as change in tumor inflammation at 75 mg/kg, ip administered 3 times a week during first week and twice a week for next 2 weeks measured post last dose by trichrome staining based histopathological analysis; type: functional, organism-based; details: time 3.0 weeks; method in brief: as §1
[29] = system: A-375; assay: Antitumor activity against human A-375 cells xenografted in Balb/c nude mouse assessed as change in tumor inflammation at 30 mg/kg, ip administered 5 times a week for 3 weeks measured post last dose by trichrome staining based histopathological analysis; type: functional, organism-based; method in brief: as §1
[30] = system: A-375; assay: Antitumor activity against human A-375 cells xenografted in Balb/c nude mouse assessed as change in tumor inflammation at 25 mg/kg, ip administered 3 times a week for 3 weeks measured post last dose by trichrome staining based histopathological analysis; type: functional, organism-based; method in brief: as §1
[31] = system: A-375; assay: Antitumor activity against human A-375 cells xenografted in Balb/c nude mouse assessed as vascularization at 75 mg/kg, ip administered 3 times a week during first week and twice a week for next 2 weeks measured post last dose by trichrome staining based histopathological analysis; type: functional, organism-based; details: time 3.0 weeks; method in brief: as §1
[32] = system: A-375; assay: Antitumor activity against human A-375 cells xenografted in Balb/c nude mouse assessed as vascularization at 30 mg/kg, ip administered 5 times a week for 3 weeks measured post last dose by trichrome staining based histopathological analysis; type: functional, organism-based; method in brief: as §1
[33] = system: A-375; assay: Antitumor activity against human A-375 cells xenografted in Balb/c nude mouse assessed as vascularization at 25 mg/kg, ip administered 3 times a week for 3 weeks measured post last dose by trichrome staining based histopathological analysis; type: functional, organism-based; method in brief: as §1
[34] = system: A-375; assay: Antitumor activity against human A-375 cells xenografted in Balb/c nude mouse assessed as reduction in cell invasion at 75 mg/kg, ip administered 3 times a week during first week and twice a week for next 2 weeks measured post last dose; type: functional, organism-based; details: time 3.0 weeks; method in brief: as §1
[35] = system: A-375; assay: Antitumor activity against human A-375 cells xenografted in Balb/c nude mouse assessed as reduction in cell invasion at 30 mg/kg, ip administered 5 times a week for 3 weeks measured post last dose; type: functional, organism-based; method in brief: as §1
[36] = system: A-375; assay: Antitumor activity against human A-375 cells xenografted in Balb/c nude mouse assessed as reduction in cell invasion at 25 mg/kg, ip administered 3 times a week for 3 weeks measured post last dose; type: functional, organism-based; method in brief: as §1
[37] = system: A-375; assay: Antitumor activity against human A-375 cells xenografted in Balb/c nude mouse assessed as reduction in mitotic index at 75 mg/kg, ip administered 3 times a week during first week and twice a week for next 2 weeks measured post last dose; type: functional, organism-based; details: time 3.0 weeks; method in brief: as §1
[38] = system: A-375; assay: Antitumor activity against human A-375 cells xenografted in Balb/c nude mouse assessed as reduction in mitotic index at 30 mg/kg, ip administered 5 times a week for 3 weeks measured post last dose; type: functional, organism-based; method in brief: as §1
[39] = system: A-375; assay: Antitumor activity against human A-375 cells xenografted in Balb/c nude mouse assessed as reduction in mitotic index at 25 mg/kg, ip administered 3 times a week for 3 weeks measured post last dose; type: functional, organism-based; method in brief: as §1

IC50 [1]: > 10000 nM
Structure (SMILES): Nc1nccn2c(-c3ccc(O)c(O)c3)cnc12

IC50 [1]: 5690 nM
Structure (SMILES): NCCCCCCNc1nc2ccccc2n2c(-c3ccc(O)c(O)c3)cnc12

IC50 [1]: > 10000 nM
Structure (SMILES): Oc1ccc(-c2cnc3c(O)nc4ccccc4n23)cc1O

IC50 [1]: 3490 nM
Structure (SMILES): CNc1nc2cc(OC(F)(F)F)ccc2n2c(-c3ccc(OC)c(OC)c3)cnc12

IC50 [1]: > 10000 nM
Structure (SMILES): CNc1nccn2c(-c3ccc(O)c(O)c3)cnc12

The remaining lines, values behind:

Structure (SMILES): CNc1nc2ccccc2n2c(-c3ccc(O)c(O)c3)cnc12
Activity [2]: inactive
inhibition (INH) [3]: Not Active
IC50 [1]: 3 nM
IC50 [4]: 3 nM
IC50 [5]: 4 nM
IC50 [6]: 40 nM
Activity [7]: Non-Toxic
Activity [8]: 80%
Activity [9]: Toxic
Activity [10]: Toxic
Activity [11]: Toxic
Activity [12]: Toxic
Activity [13]: Toxic
Activity [14]: Toxic
Activity [15]: Toxic
Activity [16]: Active
Activity [17]: Non-Toxic
Activity [18]: Non-Toxic
Activity [19]: Non-Toxic
Activity [20]: 50%
Activity [21]: Active
Activity [22]: Active
Activity [23]: Active
Activity [24]: Dose-dependent effect
Activity [25]: Dose-dependent effect
Activity [26]: inactive
Activity [27]: inactive
Activity [28]: inactive
Activity [29]: inactive
Activity [30]: inactive
Activity [31]: inactive
Activity [32]: inactive
Activity [33]: inactive
Activity [34]: Active
Activity [35]: Active
Activity [36]: Active
Activity [37]: Active
Activity [38]: Active
Activity [39]: Active

Structure (SMILES): CNc1nc2ccccc2n2c(-c3ccc(OC)c(OC)c3)cnc12
IC50 [1]: 193 nM

Structure (SMILES): Oc1ccc(-c2cnc3c(N4CCNCC4)nc4ccccc4n23)cc1O
IC50 [1]: > 10000 nM

Structure (SMILES): COc1ccc(-c2cnc3c(N)nccn23)cc1OC
IC50 [1]: > 10000 nM

Structure (SMILES): CNc1nc2ccc(C(F)(F)F)cc2n2c(-c3ccc(O)c(O)c3)cnc12
IC50 [1]: > 10000 nM

Structure (SMILES): CNc1nc2ccccc2n2c(-c3cccc(OC)c3)cnc12
inhibition (INH) [3]: 84%
IC50 [1]: 383 nM
IC50 [4]: 125 nM
IC50 [5]: 185 nM
IC50 [6]: 469 nM

Structure (SMILES): COc1ccc(-c2cnc3c(N(C)C)nc4ccccc4n23)cc1OC
IC50 [1]: 414 nM

Structure (SMILES): CNc1nc2ccc(C(F)(F)F)cc2n2c(-c3ccc(OC)c(OC)c3)cnc12
IC50 [1]: > 10000 nM

Structure (SMILES): COc1ccc(-c2cnc3c(NCCCNC(=O)OC(C)(C)C)nc4ccccc4n23)cc1OC
IC50 [1]: > 10000 nM
